In ChEMBL document CHEMBL2034909, “Inhibition of thioredoxin reductase by a novel series of bis-1,2-benzisoselenazol-3(2H)-ones: Organoselenium compounds for cancer therapy” (Bioorg Med Chem, 2012):
Activity calls are given as the source filed them. The calls are words filed in the database; no cut-off is given here.

Tests used:
[1] = target: T1, Thioredoxin reductase 1, cytoplasmic (Rattus norvegicus) (UniProt O89049); test: (§1) Inhibition of TrxR1 in rat liver homogenate preincubated for 5 mins measured by DNTB assay; format: tissue-based
T1 sequence (whole entry): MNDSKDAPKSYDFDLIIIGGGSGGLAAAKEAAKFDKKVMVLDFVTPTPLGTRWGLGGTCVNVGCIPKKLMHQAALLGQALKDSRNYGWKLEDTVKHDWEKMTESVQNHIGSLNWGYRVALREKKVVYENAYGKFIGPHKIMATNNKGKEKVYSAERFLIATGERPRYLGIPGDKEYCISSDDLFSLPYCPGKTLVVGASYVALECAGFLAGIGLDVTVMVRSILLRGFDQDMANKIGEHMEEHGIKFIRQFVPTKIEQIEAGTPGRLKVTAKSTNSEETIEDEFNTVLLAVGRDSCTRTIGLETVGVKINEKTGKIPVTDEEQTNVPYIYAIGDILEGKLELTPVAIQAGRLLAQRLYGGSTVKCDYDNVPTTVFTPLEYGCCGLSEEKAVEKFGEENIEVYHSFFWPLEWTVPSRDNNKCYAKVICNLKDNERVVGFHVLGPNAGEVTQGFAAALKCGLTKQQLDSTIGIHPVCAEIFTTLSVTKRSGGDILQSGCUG
In short: (§2)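 Rat liver TrxR (purified, 10 μg) in 100 mM potassium phosphate, 2 mM EDTA, pH 7.4 with NADPH, pre-incubated 5 min with inhibitor (DMSO control) at room temperature. DTNB was then added and A412 increase followed over the first 120 s. IC50 given as mean ± SD of triplicate experiments.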

[2] = target: T2, Thioredoxin reductase 1, cytoplasmic (Rattus norvegicus, UniProt O89049); test: as §1; format: tissue-based; in short: as §2
T2 sequence (O89049 whole entry): T1 sequence (whole entry)

MIA PaCa-2 = test: Growth inhibition of human MIAPaCa2 cells after 48 hrs by MTT assay; format: functional, cell-based; conditions: MIA PaCa-2, 48 h
In short: (§3)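 Exponentially growing cells were seeded at 4000–5000 per well. LoVo was grown in RPMI 1640 and MIA PaCa-2 and U87 MG in DMEM, each with 10% FBS and penicillin/streptomycin at 37 °C under 5% CO2. Compounds in DMSO (0–50 μM) were added for 48 h, and growth was read by MTT.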

[3] = Growth inhibition of human U87MG cells after 48 hrs by MTT assay; format: functional, cell-based, U-87MG ATCC; conditions: U-87 MG; in short: as §3
LoVo = test: Growth inhibition of human LoVo cells after 48 hrs by MTT assay; format: functional, cell-based; in short: as §3
Thioredoxin reductase [4] = target: T3, Thioredoxin reductase (Homo sapiens, UniProt Q16881+Q9NNW7+Q86VQ6); test: Inhibition of TrxR in human U87MG cells after 12 hrs by insulin-reducing method; format: cell-based; conditions: for IC50: u-87mg atcc; for inhibition: U-87MG ATCC
In short: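 U87 MG cells were treated with graded compound concentrations for 12 h, with 1% DMSO as control. Reactions were quenched with guanidine-HCl/DTNB and read at A412. The Trx-free blank was subtracted.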

Thioredoxin reductase [5] = target: T3, Thioredoxin reductase; test: Inhibition of TrxR in human U87MG cells at 20 uM after 12 hrs by insulin-reducing method; format: cell-based; conditions: U-87MG ATCC
In short: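 U87 MG glioma cells were treated with compound for 12 h (1% DMSO control), washed in PBS, lysed in Triton/deoxycholate/EDTA/SDS/PMSF buffer and spun at 13000g. Lysate protein (40 µg, BCA) was incubated 30 min at 37 °C with HEPES pH 7.6, EDTA, 1 mM NADPH, 1 µM E. coli Trx and 2.5 mg/ml insulin. Quench with guanidine-HCl/DTNB, read A412, subtract the no-Trx blank.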

[6] = Mixed type inhibition of TrxR by Michaelis-Menten plot analysis
[7] = Time dependent inhibition of TrxR
[8] = Reversible inhibition of TrxR by ultrafiltration assay
[9] = target: T4, Glutathione reductase, mitochondrial (Homo sapiens) (UniProt P00390); test: Inhibition of human glutathione reductase at 100 uM after 10 mins by GSSH reduction assay
T4 sequence (whole entry): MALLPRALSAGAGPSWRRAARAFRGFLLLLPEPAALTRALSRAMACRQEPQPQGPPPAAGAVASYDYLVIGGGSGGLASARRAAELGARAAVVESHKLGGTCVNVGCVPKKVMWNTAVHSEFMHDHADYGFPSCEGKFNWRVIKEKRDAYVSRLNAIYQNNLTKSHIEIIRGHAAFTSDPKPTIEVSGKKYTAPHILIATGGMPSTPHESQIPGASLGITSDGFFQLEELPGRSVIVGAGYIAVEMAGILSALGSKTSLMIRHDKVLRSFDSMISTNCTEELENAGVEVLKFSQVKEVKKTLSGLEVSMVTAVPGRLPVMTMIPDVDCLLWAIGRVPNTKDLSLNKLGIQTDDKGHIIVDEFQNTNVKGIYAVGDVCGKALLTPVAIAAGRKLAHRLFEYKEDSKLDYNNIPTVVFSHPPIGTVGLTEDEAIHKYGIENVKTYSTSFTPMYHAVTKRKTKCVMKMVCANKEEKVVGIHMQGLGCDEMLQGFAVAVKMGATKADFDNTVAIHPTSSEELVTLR

[10] = Binding affinity to TrxR Sec498 residue at pH 8.5 after 2 hrs by BIAM assay
[11] = Binding affinity to TrxR Cys497 residue at pH 8.5 after 2 hrs by BIAM assay
[12] = Binding affinity to TrxR Sec498 residue at pH 6.5 after 2 hrs by BIAM assay
Thioredoxin reductase [13] = target: T3, Thioredoxin reductase; test: Inhibition of human C-terminal truncated TrxR; format: protein assay
Homo sapiens = species: Homo sapiens; test: Inhibition of human […] Sec498Cys mutant at 100 uM after 10 mins by GSSH reduction assay

| inhibition [1] | IC50 [2] [µM] | Compound | IC50 (MIA PaCa-2) [µM] | IC50 [3] [µM] | other results |
| --- | --- | --- | --- | --- | --- |
| Dose-dependent effect | 0.13 | COc1ccc2[se]n(CCn3[se]c4ccc(OC)cc4c3=O)c(=O)c2c1 | 2.84 | 1.64 | IC50 (LoVo): 5.28 µM; IC50 (Thioredoxin reductase [4]): 2 µM; inhibition (Thioredoxin reductase [5]): > 90%; inhibition [6]: Active; inhibition [7]: Active; inhibition [8]: Active; inhibition [9]: < 30%; inhibition [10]: Dose-dependent effect; inhibition [11]: Dose-dependent effect; inhibition [12]: Dose-dependent effect |
| Dose-dependent effect | 22.6 | CC(=O)Oc1ccc2[se]n(CCn3[se]c4ccc(OC(C)=O)cc4c3=O)c(=O)c2c1 | 10.2 | 20.8 |  |
| Dose-dependent effect | > 50 | Cc1ccc2[se]n(C3CCC(n4[se]c5ccc(C)cc5c4=O)CC3)c(=O)c2c1 (centres undefined) |  |  |  |
| Dose-dependent effect | 2.38 | Cc1ccc2[se]n(CCCCn3[se]c4ccc(C)cc4c3=O)c(=O)c2c1 |  |  |  |
| Dose-dependent effect | 4.54 | O=c1c2ccc(Cl)cc2[se]n1CCCCCn1[se]c2cc(Cl)ccc2c1=O |  |  |  |
| Dose-dependent effect | > 100 | O=c1c2ccccc2on1CCn1oc2ccccc2c1=O |  |  |  |
| Dose-dependent effect | 3.16 | Cc1ccc2[se]n(CCCCCn3[se]c4ccc(C)cc4c3=O)c(=O)c2c1 | 6.71 | 12.2 | IC50 (LoVo): 16.6 µM |
| Dose-dependent effect | 12.8 | O=c1c2ccccc2[se]n1C1CCCCC1n1[se]c2ccccc2c1=O (centres undefined) | 11.5 | > 50 | IC50 (LoVo): 17.2 µM |
| Dose-dependent effect | 1.59 | O=c1c2cc(Br)ccc2[se]n1CCCCCn1[se]c2ccc(Br)cc2c1=O |  |  |  |
| Dose-dependent effect | 2.91 | O=c1c2ccc(F)cc2[se]n1CCCCCn1[se]c2cc(F)ccc2c1=O |  |  |  |
| Dose-dependent effect | 1.66 | O=c1c2ccccc2[se]n1CCCCCCn1[se]c2ccccc2c1=O |  |  |  |
| Dose-dependent effect | 4.91 | Cc1ccc2[se]n(CCCCCCn3[se]c4ccc(C)cc4c3=O)c(=O)c2c1 |  |  |  |
| Dose-dependent effect | 4.49 | O=c1c2ccccc2[se]n1CCCCCCCCn1[se]c2ccccc2c1=O |  |  |  |
| Dose-dependent effect | 47.7 | O=c1c2ccccc2[se]n1Cc1ccc(-n2[se]c3ccccc3c2=O)cc1 | > 50 |  | IC50 (LoVo): > 50 µM |
| Dose-dependent effect | 3.87 | O=c1c2cc(F)ccc2[se]n1CCCCCn1[se]c2ccc(F)cc2c1=O |  |  |  |
| Dose-dependent effect | 1.64 | O=c1c2cc(F)ccc2[se]n1CCCCn1[se]c2ccc(F)cc2c1=O |  |  |  |
| Dose-dependent effect | 34.3 | O=c1c2ccccc2[se]n1-c1ccc(-n2[se]c3ccccc3c2=O)cc1 | > 50 | > 50 |  |
| Dose-dependent effect | 0.57 | O=c1c2cc([N+](=O)[O-])ccc2[se]n1CCn1[se]c2ccc([N+](=O)[O-])cc2c1=O | > 50 | > 50 | inhibition (Thioredoxin reductase [4]): Dose-dependent effect |
| Dose-dependent effect | 48.1 | O=c1c2ccccc2sn1CCn1sc2ccccc2c1=O |  |  |  |
| Dose-dependent effect | 1.8 | O=c1c2cc(Cl)ccc2[se]n1CCCCCn1[se]c2ccc(Cl)cc2c1=O |  |  |  |
| Dose-dependent effect | 5.85 | O=c1c2ccccc2[se]n1CCCCCCCn1[se]c2ccccc2c1=O |  |  |  |

| Compound | inhibition [1] | IC50 [2] [µM] | IC50 (MIA PaCa-2) [µM] | IC50 [3] [µM] | other results |
| --- | --- | --- | --- | --- | --- |
| O=c1c2ccc(Cl)cc2[se]n1CCn1[se]c2cc(Cl)ccc2c1=O | Dose-dependent effect | 2.87 | > 50 | > 50 |  |
| O=c1c2ccccc2[se]n1CCCCn1[se]c2ccccc2c1=O | Dose-dependent effect | 1.03 |  |  |  |
| O=c1c2ccc(F)cc2[se]n1CCn1[se]c2cc(F)ccc2c1=O | Dose-dependent effect | 0.82 | 8.47 | 12.6 |  |
| O=c1c2cc(F)ccc2[se]n1CCn1[se]c2ccc(F)cc2c1=O | Dose-dependent effect | 0.28 | 3.07 | 6.95 | IC50 (LoVo): 4.55 µM |
| O=c1c2cc(Cl)ccc2[se]n1CCn1[se]c2ccc(Cl)cc2c1=O | Dose-dependent effect | 1.31 | > 50 | > 50 |  |
| Cc1ccc2[se]n(CCn3[se]c4ccc(C)cc4c3=O)c(=O)c2c1 | Dose-dependent effect | 1.26 | 5.94 | 17.8 | IC50 (LoVo): 6.12 µM; inhibition (Thioredoxin reductase [4]): Dose-dependent effect |
| O=c1c2ccccc2[se]n1CCCCCn1[se]c2ccccc2c1=O | Dose-dependent effect | 1.95 | 3.27 | 6.05 | IC50 (LoVo): 5.5 µM |
| O=c1c2cc(O)ccc2[se]n1CCn1[se]c2ccc(O)cc2c1=O | Dose-dependent effect | 0.32 | 5.3 | 6.6 | IC50 (LoVo): 6.53 µM |
| Cc1ccc2[se]n(CCCn3[se]c4ccc(C)cc4c3=O)c(=O)c2c1 | Dose-dependent effect | 1.16 |  |  |  |
| O=c1c2ccccc2[se]n1CCCn1[se]c2ccccc2c1=O | Dose-dependent effect | 0.78 |  |  |  |
| O=c1c2ccccc2[se]n1CCn1[se]c2ccccc2c1=O [ETHASELEN] | Dose-dependent effect |  | 3.79 | 6.41 | IC50 (LoVo): 7.67 µM; inhibition (Thioredoxin reductase [4]): Dose-dependent effect; IC50 (Thioredoxin reductase [4]): 5 µM; inhibition [9]: inactive; inhibition (Thioredoxin reductase [13]): inactive; inhibition (Homo sapiens): inactive |
| O=c1c2cc(Br)ccc2[se]n1CCn1[se]c2ccc(Br)cc2c1=O | Dose-dependent effect | 1.58 | > 50 | > 50 | inhibition (Thioredoxin reductase [4]): Dose-dependent effect |
| O=c1c2cc(F)ccc2[se]n1CCCn1[se]c2ccc(F)cc2c1=O | Dose-dependent effect | 0.86 |  |  |  |
